For assay [1], the system named is Neutrophil. Briefly: Anti-inflammatory activity in human neutrophils assessed as inhibition of fMLP/CB-induced elastase release at 10 uM using MeO-Suc-Ala-Ala-Pro-Val-p-nitroanilide as a substrate pretreated for 5 mins followed by fMLP/CB addition relative to control. It counts as functional. The method in brief: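 Neutrophils from healthy donors aged 20−35 (venipuncture), equilibrated at 37 °C for 2 min with 100 μM MeO-Suc-Ala-Ala-Pro-Val-p-nitroanilide, then exposed to compound 5 min. Stimulus: 100 nM fMLP plus 0.5 μg/mL cytochalasin B. Elastase release followed continuously at 405 nm. Percent inhibition at 10 μM versus control, mean ± SEM (n = 3, 4).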

Assay [2] relates to Neutrophil. Put plainly: Anti-inflammatory activity in human neutrophils assessed as inhibition of fMLP/CB-induced superoxide anion production by measuring reduction of ferricytochrome c at 10 uM pretreated for 5 mins followed by fMLP/CB addition measured after 10 mins by spectrophotometric method relative to control. It counts as functional. The method in brief: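 Donor neutrophils (healthy, 20−35 y) held 2 min at 37 °C in 0.5 mg/mL ferricytochrome c with 1 mM Ca2+, then 5 min with compound, then fMLP 100 nM/cytochalasin B 1 μg/mL for 10 min. Continuous 550 nm read with stirring. SOD-inhibitable (100 U/mL) difference converted using ε = 21.1/mM/10 mm. Inhibition % at 10 μM, mean ± SEM (n = 3, 4).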

For orientation: inhibition means the drop in the measured response relative to a control, in per cent.

With `CC1=CC(=O)[C@@H]2[C@@H](C1)[C@]13CO[C@@]4([C@H]1O)N1C[C@H]5C[C@H](C)C[C@@]1(O5)[C@@H](O)C[C@@]4(C)[C@]1(COC(=O)C1)[C@H]3C(=O)[C@@H]2C`, the inhibition at 10 µM was found to be 27% with Neutrophil [1] and 11% in the assay with Neutrophil [2].
For `CC1=CC(=O)[C@@H]2[C@@H](C1)[C@]1(C)C=C3N4C[C@H]5C[C@H](C)C[C@]4(CC[C@@]3(C)[C@]3(COC(=O)C3)[C@H]1C(=O)[C@@H]2C)O5`, in that order: 30% and 18%.
For `CC1=CC(=O)[C@H]2[C@@H](C1)[C@]13CO[C@@]4([C@H]1O)N1C[C@H]5C[C@H](C)C[C@]1(CC[C@@]4(C)[C@]1(COC(=O)C1)[C@H]3C(=O)[C@@H]2C)O5`, in that order: 13% and 15%.
The matching figures for `CC1=CC(=O)[C@@H]2[C@@H](C1)C13C=C4N5C[C@H]6C[C@H](C)C[C@]5(CC[C@@]4(C)[C@]4(COC(=O)C4)[C@H]1[C@@](O)(OC3)[C@@H]2C)O6`: 17% and 17%.
On to `CC1=CC(=O)[C@H]2[C@@H](C1)[C@]13CO[C@@]4(C1=O)N1C[C@H]5C[C@H](C)C[C@]1(CC[C@@]4(C)[C@]1(COC(=O)C1)[C@H]3C(=O)[C@@H]2C)O5`, for which the inhibition at 10 µM is 23% in the assay on Neutrophil [1] and 14% in the assay on Neutrophil [2].
For `CO[C@@H]1[C@@H](C)C[C@@H]2CN3[C@@]1(CC[C@@]1(C)[C@]4(COC(=O)C4)[C@H]4C(=O)[C@H](C)[C@@H]5C(=O)C=C(C)C[C@H]5[C@@]45CO[C@@]31C5=O)O2`, in that order: 33% and 20%.
For `CC1=CC(=O)[C@@H]2[C@@H](C1)[C@]13CO[C@@]4(C1=O)N1C[C@H]5C[C@H](C)C[C@]1(CC[C@@]4(C)[C@]1(COC(=O)C1)[C@H]3C(=O)[C@@H]2C)O5`, in that order: 27% and 7%.
Take `CC1=CC(=O)[C@@H]2[C@@H](C1)[C@]13CO[C@@]4([C@H]1Cl)N1C[C@H]5C[C@H](C)C[C@]1(CC[C@@]4(C)[C@]1(COC(=O)C1)[C@H]3C(=O)[C@@H]2C)O5`: the inhibition at 10 µM with Neutrophil [1] turned out to be 25%; in the assay on Neutrophil [2], 23%.
In the case of `CC1=CC(=O)[C@@H]2[C@@H](C1)C13C=C4N5C[C@H]6C[C@H](C)[C@@H](I)[C@]5(CC[C@@]4(C)[C@]4(COC(=O)C4)[C@H]1[C@@](O)(OC3)[C@@H]2C)O6`, the inhibition at 10 µM worked out at 43% in the assay with Neutrophil [1] and 24% with Neutrophil [2].
For the compound `CC1=CC(=O)[C@@H]2[C@@H](C1)C13C=C4N5C[C@@H]6O[C@@]5(CC[C@@]4(C)[C@]4(COC(=O)C4)[C@H]1[C@@](O)(OC3)[C@@H]2C)C[C@@H](C)[C@@H]6O`, the inhibition at 10 µM was 25% with Neutrophil [1] and 14% in the assay with Neutrophil [2].
The matching figures for `CC1=CC(=O)[C@@H]2[C@@H](C1)[C@]13CO[C@@]4(C1=O)N1C[C@H]5C[C@H](C)C[C@@]1(O5)[C@@H](O)C[C@@]4(C)[C@]1(COC(=O)C1)[C@H]3C(=O)[C@@H]2C`: 15% and 13%.
The matching figures for `CC1=CC(=O)[C@@H]2[C@@H](C1)[C@]13CO[C@@]4([C@H]1O)N1C[C@H]5C[C@H](C)C[C@]1(CC[C@@]4(C)[C@]1(COC(=O)C1)[C@H]3C(=O)[C@@H]2C)O5`: 6% and 9%.
The matching figures for `O=c1cc(N2CCOCC2)oc2c(-c3ccccc3)cccc12` [LY-294002]: 73% and 99%.

Source of the values: ChEMBL document CHEMBL4041502, “Zoanthamine-Type Alkaloids from the Zoanthid Zoanthus kuroshio Collected in Taiwan and Their Effects on Inflammation” (2016).
